Test results: PubChem BioAssay AID623950 (Broad Institute, 2012)
Active and inactive are the calls of the source.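 How the source made its calls: active means compounds lowering cell ATP signal with fitted IC50 at most twice the highest tested dose; inconclusive means flat fit with 30 to 70% signal loss, or poor fit; inactive means the rest.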

Test system: HeLa viability, CellTiter-Glo ATP luminescence
Test: HeLa cell cytotoxicity, dose response, cytotoxicity control for pyoverdine inhibitor project, CellTiter-Glo luminescence, dry powder samples (AID 623950)
Details: not given
How it was run: (§1)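 Measured by: CellTiter-Glo luminescence as viability measure / Test system: HeLa cells / Amount: 2,500 cells per well / Doses: compound dose series in threefold dilution steps / Timing: cell growth 24 h at 37 °C, then 48 h compound exposure / Medium: phenol red-free DMEM, 10% FBS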

SMILES | IC50
N#CC(c1ccc(F)cc1)c1ccc(C(F)(F)F)c(Cl)n1 (stereo not drawn) | 35.7 µM
N#CC(c1ccc(C(F)(F)F)cc1)c1ccc(C(F)(F)F)c(Cl)n1 (stereo not drawn) | 38.1 µM
N#CC(c1ccc(C(F)(F)F)c(Cl)n1)c1ccc(Cl)cc1F (stereo not drawn) | 48.4 µM
Cc1ccc(C(C#N)c2ccc(Cl)cc2)nc1C#N (stereo not drawn) | > 100 µM (inactive)
N#CC(c1ccc(C(F)(F)F)c(Cl)n1)c1ccc(Cl)cc1Cl (stereo not drawn) | 26.7 µM
N#CC(c1ccc(C(F)(F)F)cc1)c1cccc(C(F)(F)F)n1 (stereo not drawn) | > 100 µM (inactive)
N#CC(c1cccc(Cl)n1)c1ccc(Cl)cc1Cl (stereo not drawn) | > 100 µM (inactive)

Test system: not listed separately
Test: as above
Details: HeLa viability, CellTiter-Glo ATP luminescence; at 50 µM (top of the series)
How it was run: as §1

SMILES | activity change, negative = toxicity
N#CC(c1ccc(Cl)cc1)c1ccc(C(F)(F)F)cn1 (stereo not drawn) | -0.58% (inactive)
CCCCC(C#N)c1ccc(F)cc1 (stereo not drawn) | 4.15% (inactive)
CC(C)CC(C#N)c1ccc(Cl)cc1 (stereo not drawn) | -0.673% (inactive)
N#CC(c1cccc(C(F)(F)F)n1)c1ccccc1OC(F)(F)F (stereo not drawn) | 6.21% (inactive)
CCCCC(C#N)c1ccc(Cl)cc1Cl (stereo not drawn) | 0.128% (inactive)
Cc1ccc(C(C#N)c2ccc(Cl)cc2)nc1 (stereo not drawn) | 4.52% (inactive)
Cc1ccc(C(C#N)c2ccc(F)cc2)nc1C#N (stereo not drawn) | -12.8% (inactive)
N#CC(c1ccc(C(F)(F)F)c(Cl)n1)c1ccccc1OC(F)(F)F (stereo not drawn) | -4.77% (inactive)
N#CC(c1cccc(C(F)(F)F)n1)c1ccc(Cl)cc1F (stereo not drawn) | -5.15% (inactive)
COc1cccc(C(C#N)c2ccc(F)cc2)n1 (stereo not drawn) | -7.47% (inactive)
CCCCC(C#N)c1ccc(Cl)cc1F (stereo not drawn) | -1.43% (inactive)
N#CC(c1ccc(Cl)cc1)c1ncccc1Cl (stereo not drawn) | -0.68% (inactive)
N#CC(c1ccc(C(F)(F)F)cc1)c1cccc(Cl)n1 (stereo not drawn) | -3.15% (inactive)
N#Cc1cccc(C(C#N)c2ccc(Cl)cc2)n1 (stereo not drawn) | -0.235% (inactive)
N#CC(CC1CC1)c1ccc(Cl)cc1 (stereo not drawn) | 4.91% (inactive)
Cc1ccc(C(C#N)c2ccccc2OC(F)(F)F)nc1C#N (stereo not drawn) | -0.14% (inactive)

SMILES | activity change, negative = toxicity
CCCC(C#N)c1ccc(Cl)cc1 (stereo not drawn) | 2.14% (inactive)
N#CC(c1ccc(Cl)cc1Cl)c1ncccc1Cl (stereo not drawn) | -10.4% (inactive)
N#CC(c1ccc(Cl)cc1)c1ccc(Cl)cn1 (stereo not drawn) | -2.34% (inactive)
Cc1cccc(C(C#N)c2ccc(Cl)cc2)n1 (stereo not drawn) | -4.38% (inactive)
N#CC(c1ccc(F)cc1)c1cccc(C(F)(F)F)n1 (stereo not drawn) | 4.89% (inactive)
N#CC(c1ccc(Cl)cc1)c1cccc(C(F)(F)F)n1 (stereo not drawn) | -8.05% (inactive)
N#Cc1cccc(C(C#N)c2ccc(Cl)cc2Cl)n1 (stereo not drawn) | 7.33% (inactive)
N#CC(c1cccc(Cl)n1)c1ccccc1OC(F)(F)F (stereo not drawn) | -11% (inactive)
CCCCC(C#N)c1ccccc1OC(F)(F)F (stereo not drawn) | 8.75% (inactive)
N#Cc1cccc(C(C#N)c2ccc(Cl)cc2F)n1 (stereo not drawn) | 4.41% (inactive)
CCCCC(C#N)c1ccc(Cl)cc1 (stereo not drawn) | 1.19% (inactive)
CCCCC(C#N)c1ccc(C(F)(F)F)cc1 (stereo not drawn) | 4.97% (inactive)
N#CC(c1cccc(Cl)n1)c1ccc(Cl)cc1F (stereo not drawn) | -3.91% (inactive)
CC(C#N)(c1ccc(Cl)cc1)c1ccc(C(F)(F)F)cn1 (stereo not drawn) | -9.2% (inactive)
N#Cc1cccc(C(C#N)c2ccccc2OC(F)(F)F)n1 (stereo not drawn) | -3.3% (inactive)
